Results reported in ChEMBL document CHEMBL4130514, “Sporothriolide-Related Compounds from the Fungus Hypoxylon monticulosum CLL-205 Isolated from a Sphaerocladina Sponge from the Tahiti Coast” (J Nat Prod, 2017).
Active and inactive are the calls of the source. No cut-off for these calls is given here.

Legend:
MCF7 = experiment: Antiproliferative activity against human MCF7 cells after 72 hrs by MTT assay; format: functional, cell-based
Procedure, shortened: (§1)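 Tetrazolium colorimetric proliferation assay in HCT-116 (colon carcinoma), PC-3 (prostate) and MCF-7 (breast) cells grown in DMEM with 10% fetal calf serum plus penicillin, streptomycin and fungizone. After 24 h growth, cells were treated with compounds from 100 μM to 10 nM, given in DMSO at 1% to 3% final. MTS was added at 72 h and absorbance was read at 490 nm against untreated cells. IC50 was determined from separate duplicate experiments.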

PC-3 = experiment: Antiproliferative activity against human PC3 cells after 72 hrs by MTT assay; format: functional, cell-based; procedure, shortened: as §1
Escherichia coli = experiment: Antibacterial activity against Escherichia coli; format: functional, organism-based
Bacillus subtilis = experiment: Antibacterial activity against Bacillus subtilis; format: functional, organism-based
Micrococcus luteus = experiment: Antibacterial activity against Micrococcus luteus; format: functional, organism-based
HCT-116 = experiment: Antiproliferative activity against human HCT116 cells after 72 hrs by MTT assay; format: functional, cell-based; settings: for IC50: HCT-116, 72 h; procedure, shortened: as §1
[1] = Inhibition of hyaluronidase (unknown origin); set-up: species or system Homo sapiens

IC50 [1] [µM] | IC50 (HCT-116) [µM] | IC50 (MCF7; MCF7, 72 h) [µM] | IC50 (PC-3; PC-3, 72 h) [µM] | SMILES | Activity (MCF7) | Activity (PC-3) | Activity (Escherichia coli) | Activity (Bacillus subtilis) | Activity (Micrococcus luteus) | Activity (HCT-116)
300 | – | – | – | CCCCCC[C@H]1OC(=O)[C@@H]2[C@H]1OC(=O)[C@]21CCC=C[C@H]1/C=C/[C@@H]1O[C@H](C)C[C@@H]1O | inactive | inactive | inactive | inactive | inactive | inactive
– | 18 | – | – | C=C(C(=O)O)[C@H]1C[C@@H](CCCCCC)OC1=O | – | – | inactive | inactive | inactive | –
320 | – | – | – | CC1(C)[C@@H](O[C@H]2O[C@H](C(=O)O)[C@@H](O)[C@H](O)[C@H]2O[C@@H]2O[C@H](C(=O)O)[C@@H](O)[C@H](O)[C@H]2O)CC[C@]2(C)[C@H]3C(=O)C=C4[C@@H]5C[C@@](C)(C(=O)O)CC[C@]5(C)CC[C@@]4(C)[C@]3(C)CC[C@@H]12 [GLYCYRRHIZIN] | – | – | – | – | – | –
– | 7.1 | 4 | 6.4 | C=C1C(=O)O[C@@H]2[C@H]1C(=O)O[C@@H]2CCCCCC | – | – | inactive | inactive | inactive | –
